Test results: ChEMBL document CHEMBL4610093, “Bioreductively Activatable Prodrug Conjugates of Combretastatin A-1 and Combretastatin A-4 as Anticancer Agents Targeted toward Tumor-Associated Hypoxia” (J Nat Prod, 2020)

Experiments:
A549 [1] = assay: Cytotoxicity against human A549 cells incubated for 52 hrs in oxic condition by sulforhodamine B assay; assay type: functional; details: A549, 52 h
Procedure, shortened: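 Normoxic arm: A549 cells at 6000 cells/well, 2 h attachment. Serial dilutions from DMSO stocks, top final concentration 50 µg/mL, in duplicate. Drug exposure 4 h under 95% air/5% CO2, then 48 h aerobic culture. Cytotoxicity read by SRB.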

A549 [2] = assay: Cytotoxicity against human A549 cells incubated for 4 hrs in anoxic condition followed by oxic exposure for 48 hrs by sulforhodamine B assay; assay type: functional
Procedure, shortened: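 Anoxic arm: A549 cells handled in an anaerobic chamber (≤10 ppm O2) with medium and plates preconditioned ≥48 h. 6000 cells/well, 2 h attachment. Serial dilutions from DMSO stocks, top final concentration 50 µg/mL, in duplicate. 4 h anaerobic drug exposure, then 48 h aerobic, then SRB readout.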

A549 [3] = assay: Ratio of GI50 for human A549 cells in oxic condition to GI50 for anoxic condition; assay type: functional
Procedure, shortened: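 A549 cells at 6000 cells/well. Drug exposure 4 h either anaerobic (≤10 ppm O2, preconditioned medium and plates) or under 95% air/5% CO2, then 48 h aerobic. SRB cytotoxicity read in duplicate, top final concentration 50 µg/mL. Ratio taken as oxic over anoxic value.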

[4] = Inhibition of bovine brain tubulin polymerisation preincubated for 15 mins followed by GTP addition and measured for 20 mins by turbidimetry based spectrophotometric method; set-up: species or system Bos taurus
Procedure, shortened: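 Bovine brain tubulin at 1.0 mg/mL (10 µM) in 0.8 M monosodium glutamate (pH 6.6) with 4% DMSO and compound. Preincubated 15 min at 30 °C, chilled, then 0.4 mM GTP added. Temperature jumped from 0 to 30 °C; turbidity at 350 nm followed for 20 min. IC50 is the concentration halving extent of assembly.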

[5] = Stability of the compound in pH 7.4 potassium phosphate buffer assessed as compound hydrolysis after 48 hrs; assay type: physicochemical; details: read-out: Drug degradation
Tubulin (Homo sapiens) [6] = molecular target: T1, Tubulin (Homo sapiens) (UniProt P68371+Q9H4B7+P0DPH7+P68366+Q13509+Q71U36+P04350+Q3ZCM7+P07437+P68363+Q9BQE3+Q6PEY2+Q13885+Q9BVA1+Q9BUF5); assay: Inhibition of [3H]colchicine binding to tubulin (unknown origin) at 5 uM incubated for 10 mins by scintillation counting relative to control; assay type: protein-complex assay
Procedure, shortened: (§1)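 Purified tubulin at 1.0 µM with 5.0 µM [3H]colchicine, in 1.0 M monosodium glutamate (pH 6.6), 0.5 mg/mL BSA, 0.1 M glucose-1-phosphate, 1.0 mM MgCl2, 1.0 mM GTP and 5% DMSO. Incubated 10 min at 37 °C, then filter-bound radioactivity counted. Percent inhibition taken against no-inhibitor controls, corrected for filter binding without tubulin.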

[7] = molecular target: T2, NADPH-cytochrome P450 oxidoreductase (Rattus norvegicus, UniProt P00388); assay: Substrate activity at rat NADPH-cytochrome P450 oxidoreductase expressed in supersomes assessed as compound cleavage after 90 mins in anaerobic condition by HPLC analysis; details: read-out: Drug degradation
T2 sequence (P00388 whole entry): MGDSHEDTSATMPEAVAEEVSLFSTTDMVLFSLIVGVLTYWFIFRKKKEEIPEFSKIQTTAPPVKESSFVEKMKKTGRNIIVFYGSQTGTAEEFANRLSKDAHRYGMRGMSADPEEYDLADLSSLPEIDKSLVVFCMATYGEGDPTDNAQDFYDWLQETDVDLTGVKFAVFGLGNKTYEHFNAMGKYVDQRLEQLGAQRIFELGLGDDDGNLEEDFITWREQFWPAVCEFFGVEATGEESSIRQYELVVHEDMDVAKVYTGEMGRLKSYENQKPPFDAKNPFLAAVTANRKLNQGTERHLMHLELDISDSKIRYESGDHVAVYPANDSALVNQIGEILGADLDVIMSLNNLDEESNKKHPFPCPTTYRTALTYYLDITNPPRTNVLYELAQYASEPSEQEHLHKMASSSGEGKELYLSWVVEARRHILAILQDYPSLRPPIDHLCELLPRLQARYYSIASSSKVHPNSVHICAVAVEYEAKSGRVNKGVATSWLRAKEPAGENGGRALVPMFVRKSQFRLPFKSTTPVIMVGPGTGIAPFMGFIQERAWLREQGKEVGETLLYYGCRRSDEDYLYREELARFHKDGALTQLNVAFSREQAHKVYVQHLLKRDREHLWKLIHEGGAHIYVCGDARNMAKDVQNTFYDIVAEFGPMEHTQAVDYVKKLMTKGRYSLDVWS
Procedure, shortened: (§2)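 Rat POR supersomes (0.006 U) with 0.8 mM NADPH, acting on compound diluted from 10 mM DMSO stock into 200 mM potassium phosphate pH 7.4 with 0.1% Triton X-100 and 400 µM protocatechuic acid. Made anaerobic by N2 evacuation/sparging plus 0.08 U protocatechuate dioxygenase. Incubated at 37 °C, quenched with acetonitrile, quantified by HPLC against standard curves; no-POR controls.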

[8] = molecular target: T2, NADPH-cytochrome P450 oxidoreductase; assay: Substrate activity at rat NADPH-cytochrome P450 oxidoreductase expressed in supersomes assessed as compound cleavage after 24 hrs in anaerobic condition by HPLC analysis; details: read-out: Activity; procedure, shortened: as §2
[9] = Solubility of the compound in buffered saline; assay type: physicochemical; details: buffer
[10] = Solubility of the compound in water; assay type: physicochemical; details: buffer
[11] = Solubility of the compound in DMSO; assay type: physicochemical
4T1 = assay: Induction in necrosis in tumor of BALB/C mouse implanted with mouse 4T1 cells harboring firefly luciferase reporter gene at 180 mg/kg, ip measured after 72 to 96 hrs by hematoxylin and eosin staining based assay (reference value: 46%); assay type: functional
Tubulin (Homo sapiens) [12] = molecular target: T1, Tubulin (Homo sapiens); assay: Inhibition of [3H]colchicine binding to tubulin (unknown origin) at 1 uM incubated for 10 mins by scintillation counting relative to control; assay type: protein-complex assay; procedure, shortened: as §1
[13] = Stability of the compound in pH 7.4 potassium phosphate buffer assessed as spontaneous compound hydrolysis measured for 150 mins; assay type: physicochemical; details: pH 7.4, 2.5 h
[14] = Stability of the compound in pH 7.4 potassium phosphate buffer assessed as compound hydrolysis after 24 to 48 hrs; assay type: physicochemical

| Structure (SMILES) | GI50 (A549 [1]) | GI50 (A549 [2]) | RatioGI50 (A549 [3]) | IC50 [4] | degraded at 48 h [5] | inhibition (Tubulin (Homo sapiens) [6]) | metabolised at 1.5 h [7] | metabolised at 24 h [8] | solubility [9] | solubility [10] | solubility [11] | Activity (4T1) | inhibition (Tubulin (Homo sapiens) [12]) | Stability [13] | Stability [14] |
| --- | --- | --- | --- | --- | --- | --- | --- | --- | --- | --- | --- | --- | --- | --- | --- |
| Nc1n[n+]([O-])c2ccccc2[n+]1[O-] [TIRAPAZAMINE] | 63000 nM | 6800 nM | 9.2 | – | – | – | – | – | – | – | – | – | – | – | – |
| COc1cc(/C=C\c2ccc(OC)c3c2OC(C)(c2ccc([N+](=O)[O-])s2)O3)cc(OC)c1OC (stereo unspecified) | 550 nM | 720 nM | 0.76 | > 20000 nM | – | – | – | – | – | – | – | – | – | – | – |
| COc1cc(/C=C\c2ccc(OC)c(OCc3ccc([N+](=O)[O-])s3)c2O)cc(OC)c1OC | 320 nM | 690 nM | 0.46 | 4300 nM | 0% | 58% | 17.9% | – | – | – | – | – | – | – | – |
| O=[N+]([O-])c1nccn1CC(O)CNCCBr (stereo unspecified) | > 89000 nM | 24000 nM | – | – | – | – | – | – | – | – | – | – | – | – | – |
| COc1ccc(/C=C\c2cc(OC)c(OC)c(OC)c2)cc1OC(C)(C)c1ccc([N+](=O)[O-])s1 | 2200 nM | 53 nM | 41.5 | > 20000 nM | 0.69% | 33% | 25.4% | 100% | Insoluble | Insoluble | Soluble | 47 - 55% | – | – | – |
| COc1cc(/C=C\c2ccc(OC)c(OC(C)c3ccc([N+](=O)[O-])s3)c2OC(C)C)cc(OC)c1OC (stereo unspecified) | 2900 nM | 1200 nM | 2.4 | > 20000 nM | 0.69% | – | 3.8% | – | – | – | – | – | – | – | – |
| COc1ccc(/C=C\c2cc(OC)c(OC)c(OC)c2)c(O)c1O [COMBRETASTATIN A-1] | 1200 nM | 820 nM | – | – | – | 99.6% | – | – | – | – | – | – | – | – | – |
| COc1cc(/C=C\c2ccc(OC)c(OC(C)c3ccc([N+](=O)[O-])s3)c2OS(=O)(=O)c2ccc(C)cc2)cc(OC)c1OC (stereo unspecified) | 4600 nM | 3300 nM | 1.4 | > 20000 nM | 0.84% | – | 13.5% | – | – | – | – | – | – | – | – |
| COc1ccc(/C=C\c2cc(OC)c(OC)c(OC)c2)c(OS(=O)(=O)c2ccc(C)cc2)c1O | 65 nM | 190 nM | – | 840 nM | – | 84% | – | – | – | – | – | – | 50% | – | – |
| COc1ccc(/C=C\c2cc(OC)c(OC)c(OC)c2)c(OC(C)C)c1O | 63 nM | 46 nM | – | 820 nM | – | 94% | – | – | – | – | – | – | 72% | – | – |
| COc1ccc(/C=C\c2cc(OC)c(OC)c(OC)c2)c(OC(C)(C)c2ccc([N+](=O)[O-])s2)c1O | 6000 nM | 480 nM | 12.5 | 1300 nM | – | 43% | 100% | – | – | – | – | – | – | Stable | Unstable |
